Data on one molecule can be found in ChEMBL document CHEMBL3526053, “Species-dependent uptake of glycylsarcosine but not oseltamivir in Pichia pastoris expressing the rat, mouse, and human intestinal peptide transporter PEPT1” (Drug Metab Dispos, 2012).

A short description of data set [1]: Protein binding in human at 50 to 500 mg, po bid. The note with it: plasma.
For data set [2], the target named is T1, Solute carrier family 15 member 1 (Homo sapiens, UniProt P46059).
T1 sequence (P46059 whole entry): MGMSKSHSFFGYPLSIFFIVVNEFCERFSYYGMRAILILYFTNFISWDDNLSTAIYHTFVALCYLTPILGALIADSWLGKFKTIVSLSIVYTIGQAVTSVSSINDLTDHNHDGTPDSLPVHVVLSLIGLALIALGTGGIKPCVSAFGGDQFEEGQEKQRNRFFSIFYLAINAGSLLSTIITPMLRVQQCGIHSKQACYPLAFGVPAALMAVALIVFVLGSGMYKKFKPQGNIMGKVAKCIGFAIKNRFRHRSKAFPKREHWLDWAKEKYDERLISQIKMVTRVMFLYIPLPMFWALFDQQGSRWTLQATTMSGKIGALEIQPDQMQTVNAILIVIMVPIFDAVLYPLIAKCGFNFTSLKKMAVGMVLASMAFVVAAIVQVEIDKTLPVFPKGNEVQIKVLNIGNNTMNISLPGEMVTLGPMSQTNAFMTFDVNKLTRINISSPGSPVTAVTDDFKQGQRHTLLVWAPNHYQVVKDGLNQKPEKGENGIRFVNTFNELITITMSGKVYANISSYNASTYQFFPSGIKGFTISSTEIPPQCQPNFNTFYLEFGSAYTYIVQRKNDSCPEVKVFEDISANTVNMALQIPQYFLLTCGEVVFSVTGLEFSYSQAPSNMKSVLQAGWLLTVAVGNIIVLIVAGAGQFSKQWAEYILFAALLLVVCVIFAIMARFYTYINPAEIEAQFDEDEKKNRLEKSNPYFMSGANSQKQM
Nature of the data set: Inhibition of human recombinant PEPT1 expressed in Pichia pastoris GS115 assessed as [3H]GlySar uptake after 30s by dual-channel liquid scintillation counting analysis.

Data set [3] has as its target T2, Solute carrier family 15 member 1 (Mus musculus, UniProt Q9JIP7).
T2 sequence (Q9JIP7 whole entry): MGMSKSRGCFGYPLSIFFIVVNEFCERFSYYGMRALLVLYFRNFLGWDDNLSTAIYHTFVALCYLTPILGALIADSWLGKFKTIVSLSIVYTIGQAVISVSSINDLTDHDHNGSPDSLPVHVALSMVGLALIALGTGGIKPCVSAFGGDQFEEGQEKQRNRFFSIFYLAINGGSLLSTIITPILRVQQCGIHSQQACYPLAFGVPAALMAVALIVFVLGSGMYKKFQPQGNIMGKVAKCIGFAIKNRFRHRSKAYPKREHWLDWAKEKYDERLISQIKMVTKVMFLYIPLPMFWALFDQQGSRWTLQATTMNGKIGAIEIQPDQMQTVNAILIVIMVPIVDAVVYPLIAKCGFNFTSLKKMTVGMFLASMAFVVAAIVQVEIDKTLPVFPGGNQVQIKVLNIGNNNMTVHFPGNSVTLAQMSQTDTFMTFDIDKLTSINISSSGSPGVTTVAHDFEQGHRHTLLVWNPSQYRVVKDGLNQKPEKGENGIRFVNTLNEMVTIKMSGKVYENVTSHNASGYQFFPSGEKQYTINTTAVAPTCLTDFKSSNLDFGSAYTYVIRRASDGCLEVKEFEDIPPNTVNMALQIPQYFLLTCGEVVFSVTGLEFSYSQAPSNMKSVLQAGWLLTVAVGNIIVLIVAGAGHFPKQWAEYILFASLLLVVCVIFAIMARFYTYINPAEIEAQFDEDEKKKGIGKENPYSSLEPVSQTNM
Nature of the data set: Inhibition of mouse recombinant PEPT1 expressed in Pichia pastoris GS115 assessed as [3H]GlySar uptake after 30s by dual-channel liquid scintillation counting analysis.

Data set [4] addresses T3, Solute carrier family 15 member 1 (Rattus norvegicus, UniProt P51574).
T3 sequence (P51574 whole entry): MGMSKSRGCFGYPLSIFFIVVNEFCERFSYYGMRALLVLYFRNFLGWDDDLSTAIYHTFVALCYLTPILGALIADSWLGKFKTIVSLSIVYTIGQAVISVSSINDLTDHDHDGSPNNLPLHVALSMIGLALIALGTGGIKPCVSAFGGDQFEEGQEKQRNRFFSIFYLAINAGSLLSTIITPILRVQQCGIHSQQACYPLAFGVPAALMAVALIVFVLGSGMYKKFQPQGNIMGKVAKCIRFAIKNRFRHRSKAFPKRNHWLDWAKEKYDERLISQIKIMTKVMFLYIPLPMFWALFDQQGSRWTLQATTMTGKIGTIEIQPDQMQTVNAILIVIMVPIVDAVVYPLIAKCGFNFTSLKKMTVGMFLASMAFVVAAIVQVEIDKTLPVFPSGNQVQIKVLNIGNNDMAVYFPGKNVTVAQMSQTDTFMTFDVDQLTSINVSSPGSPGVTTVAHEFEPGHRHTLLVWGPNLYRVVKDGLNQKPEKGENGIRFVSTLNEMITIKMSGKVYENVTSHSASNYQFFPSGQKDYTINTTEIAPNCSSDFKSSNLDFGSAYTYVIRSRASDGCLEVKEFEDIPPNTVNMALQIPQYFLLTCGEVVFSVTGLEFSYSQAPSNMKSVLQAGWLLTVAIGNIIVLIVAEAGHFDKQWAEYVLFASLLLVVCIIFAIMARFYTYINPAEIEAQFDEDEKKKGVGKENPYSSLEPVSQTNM
Nature of the data set: Inhibition of rat recombinant PEPT1 expressed in Pichia pastoris GS115 assessed as [3H]GlySar uptake after 30s by dual-channel liquid scintillation counting analysis.

Data set [5] concerns the target T1, Solute carrier family 15 member 1. Nature of the data set: Drug uptake in Pichia pastoris GS115 expressing human recombinant PEPT1 at 0 degC measured immediately after drug addition by dual-channel liquid scintillation counting analysis. The class given is ADME. In a few lines: (§1)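 Nonspecific binding of 5.0 µM [14C]oseltamivir is measured at 0°C in pH 6.5 phosphate buffer. The incubation is quenched immediately after adding the drug to the methanol-induced yeast suspension. Bound radioactivity is counted by liquid scintillation and expressed as pmol/OD600. Mean ± SE (n=6).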

Data set [6] has as its target T2, Solute carrier family 15 member 1. Nature of the data set: Drug uptake in Pichia pastoris GS115 expressing mouse recombinant PEPT1 at 0 degC measured immediately after drug addition by dual-channel liquid scintillation counting analysis. The format is ADME. In a few lines:
as §1

Data set [7] addresses T3, Solute carrier family 15 member 1. Nature of the data set: Drug uptake in Pichia pastoris GS115 expressing rat recombinant PEPT1 at 0 degC measured immediately after drug addition by dual-channel liquid scintillation counting analysis. The class given is ADME. In a few lines:
as §1

Data set [8] deals with Komagataella pastoris. Nature of the data set: Stability in Pichia pastoris GS115 expressing human recombinant PEPT1 at 5 uM measured for up to 30 mins by HPLC analysis. The class given is ADME, organism-based. Conditions: 0.5 h. In a few lines:
(§2)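 [14C]oseltamivir 5.0 µM with [14C]PEG200 5.0 µM internal standard was incubated with induced GS115 cells (vector, human, mouse or rat PEPT1) at 24°C, pH 6.5, for up to 30 min. Reactions were quenched with 20% trichloroacetic acid and centrifuged at 4°C. Supernate was analysed by HPLC with radiochemical detection; retention 14.9 min for oseltamivir, 3.6 min for PEG200. n=6.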

In data set [9] the test system is Komagataella pastoris. Nature of the data set: Stability in Pichia pastoris GS115 expressing mouse recombinant PEPT1 at 5 uM measured for up to 30 mins by HPLC analysis. The class given is ADME, organism-based. Conditions: 0.5 h. In a few lines:
as §2

The subject of data set [10] is Komagataella pastoris. Nature of the data set: Stability in Pichia pastoris GS115 expressing rat recombinant PEPT1 at 5 uM measured for up to 30 mins by HPLC analysis. The format is ADME, organism-based. The note with it: 0.5 h. In a few lines: as §2
In data set [11] the test system is Komagataella pastoris. Nature of the data set: Stability in Pichia pastoris GS115 at 5 uM measured for up to 30 mins by HPLC analysis. The format is ADME, organism-based. The note with it: 0.5 h. In a few lines:
as §2

Take `CCOC(=O)C1=C[C@@H](OC(CC)CC)[C@H](NC(C)=O)[C@@H](N)C1.O=P(O)(O)O` [OSELTAMIVIR PHOSPHATE]: the fraction unbound (in general, the share of the substance not bound to proteins or other matrix) in [1] was 0.58. For the same molecule, the values for the IC50 in data set [2], in data set [3] and in [4] were 27.4 mM, 10.7 mM and 18.3 mM, respectively. Further, the Drug uptake in data set [5], in [6] and in [7] was 0.2 pmol/OD each time. Besides, the Stability entry in the data set on Komagataella pastoris [8], in the data set on Komagataella pastoris [9], with Komagataella pastoris [10] and in the data set with Komagataella pastoris [11] was “Stable” each time.
